Several values for one entry are separate records, joined by “and”; a condition that tells them apart may be missing. Identical values can stand only once.
These molecules were tested on Fibroblast (assay: Multiplex assay against human fibroblast). Settings: 12 h, 1 µM, compound concentration 1 uM.
Assay type: toxicity, cell-based
Method in brief: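 At seeding, live cells were stained with Hoechst33342, BioTracker Green Microtubule Cytoskeleton Dye, MitoTracker Red and Annexin V Alexa Fluor 680. After compound addition they were imaged on a CQ1 microscope at 37°C and 5% CO2, and CellPathfinder machine-learning gating sorted them into Hoechst high-intensity objects or normal cells, with normal cells further split into healthy, pyknosed or fragmented nuclei and pyknosed cells into mitotic or apoptotic. Tubulin, mitochondrial-mass and membrane-permeability phenotypes are given as per cents of cells with healthy nuclei.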

Structure (SMILES)	Population Apoptotic (%)	Population Fragmented Nuclei (%)	Population Healthy Nuclei (%)	Population Hoechst High Intensity Objects (%)	Population Membrane Permeable-Phenotype (%)	Population Mitochondria Different-Phenotype (%)	Population Normal (%)	Population Pyknosed Nuclei (%)	Total Cell Count	Population Mitotic Cells (%)
CC(C)CNc1nc(N2CCN(CC3CCCOC3)CC2)ncc1C(=O)NCc1ccccc1 (stereo not drawn)	34% and 80.22%	39.83% and 19.74%	17.8% and 20.39%	0%	9.52% and 19.35%	9.52% and 6.45%	100%	42.37% and 59.87%	118 and 152	
COc1cc2nc(N3CCN(C(=O)COc4c(OC)cccc4C(C)C)CC3)nc(N)c2cc1OC.Cl.Cl	50% and 36%	17% and 39%	51% and 42%	4% and 9%	3% and 5%	6% and 7%	95% and 90%	30% and 18%	123 and 182	50% and 63%

Same assay, conditions: 12 h, 1 µM, compound concentration 1 uM

Structure (SMILES)	Population Tubulin-Different-Phenotype (%)
COc1cc2nc(N3CCN(C(=O)COc4c(OC)cccc4C(C)C)CC3)nc(N)c2cc1OC.Cl.Cl	40% and 43%

Same assay, conditions: 12 h, 10 µM, compound concentration 10 uM

Structure (SMILES)	Population Apoptotic (%)	Population Fragmented Nuclei (%)	Population Healthy Nuclei (%)	Population Hoechst High Intensity Objects (%)	Population Mitochondria Different-Phenotype (%)	Population Normal (%)	Population Pyknosed Nuclei (%)	Population Tubulin-Different-Phenotype (%)	Total Cell Count	Population Membrane Permeable-Phenotype (%)
CC(C)CNc1nc(N2CCN(CC3CCCOC3)CC2)ncc1C(=O)NCc1ccccc1 (stereo not drawn)	39.68% and 87.25%	33.58% and 21.43%	19.4% and 12.34%	0%	57.69% and 63.16%	100%	47.01% and 66.23%	57.69% and 94.74%	134 and 154	
COc1cc2nc(N3CCN(C(=O)COc4c(OC)cccc4C(C)C)CC3)nc(N)c2cc1OC.Cl.Cl	33% and 29%	13% and 22%	47% and 46%	20% and 10%	15% and 8%	79% and 89%	38% and 30%	63% and 56%	346 and 283	0% and 4%

Same assay, conditions: 12 h, 10 µM, compound concentration 10 uM

Structure (SMILES)	Population Mitotic Cells (%)
COc1cc2nc(N3CCN(C(=O)COc4c(OC)cccc4C(C)C)CC3)nc(N)c2cc1OC.Cl.Cl	66% and 70%

Same assay, conditions: 24 h, 1 µM, compound concentration 1 uM

Structure (SMILES)	Population Apoptotic (%)	Population Healthy Nuclei (%)	Population Hoechst High Intensity Objects (%)	Population Membrane Permeable-Phenotype (%)	Population Mitochondria Different-Phenotype (%)	Population Normal (%)	Population Pyknosed Nuclei (%)	Population Tubulin-Different-Phenotype (%)	Total Cell Count	Population Fragmented Nuclei (%)
CC(C)CNc1nc(N2CCN(CC3CCCOC3)CC2)ncc1C(=O)NCc1ccccc1 (stereo not drawn)	32.61% and 81.58%	30.28% and 37.59%	0%	9.09% and 24.53%	24.24% and 15.09%	100%	42.2% and 53.9%	39.39% and 67.92%	109 and 141	
COc1cc2nc(N3CCN(C(=O)COc4c(OC)cccc4C(C)C)CC3)nc(N)c2cc1OC.Cl.Cl	68% and 57%	58% and 42%	3% and 11%	1% and 5%	9% and 11%	96% and 88%	17%	39% and 50%	128 and 180	23% and 40%

Same assay, conditions: 24 h, 1 µM, compound concentration 1 uM

Structure (SMILES)	Population Mitotic Cells (%)
COc1cc2nc(N3CCN(C(=O)COc4c(OC)cccc4C(C)C)CC3)nc(N)c2cc1OC.Cl.Cl	31% and 42%

Same assay, conditions: 24 h, 10 µM, compound concentration 10 uM

Structure (SMILES)	Population Apoptotic (%)	Population Fragmented Nuclei (%)	Population Healthy Nuclei (%)	Population Hoechst High Intensity Objects (%)	Population Mitochondria Different-Phenotype (%)	Population Mitotic Cells (%)	Population Normal (%)	Population Pyknosed Nuclei (%)	Population Tubulin-Different-Phenotype (%)	Total Cell Count
CC(C)CNc1nc(N2CCN(CC3CCCOC3)CC2)ncc1C(=O)NCc1ccccc1 (stereo not drawn)	59.65% and 72.31%	28.46% and 10.32%	27.69% and 47.74%	0%	58.33% and 47.3%	40.35% and 27.69%	100%	43.85% and 41.94%	66.67% and 87.84%	130 and 155
COc1cc2nc(N3CCN(C(=O)COc4c(OC)cccc4C(C)C)CC3)nc(N)c2cc1OC.Cl.Cl	40% and 33%	13% and 25%	45% and 40%	39% and 23%		60% and 66%	60% and 76%	41% and 34%	38% and 47%	344 and 273

Same assay, conditions: 24 h, 10 µM, compound concentration 10 uM

Structure (SMILES)	Population Membrane Permeable-Phenotype (%)
COc1cc2nc(N3CCN(C(=O)COc4c(OC)cccc4C(C)C)CC3)nc(N)c2cc1OC.Cl.Cl	0% and 4%

Same assay, conditions: 48 h, 1 µM, compound concentration 1 uM

Structure (SMILES)	Population Apoptotic (%)	Population Fragmented Nuclei (%)	Population Healthy Nuclei (%)	Population Hoechst High Intensity Objects (%)	Population Membrane Permeable-Phenotype (%)	Population Mitochondria Different-Phenotype (%)	Population Mitotic Cells (%)	Population Normal (%)	Population Pyknosed Nuclei (%)	Population Tubulin-Different-Phenotype (%)
CC(C)CNc1nc(N2CCN(CC3CCCOC3)CC2)ncc1C(=O)NCc1ccccc1 (stereo not drawn)	33.33% and 68.42%	15.25% and 14.4%	64.41% and 70.4%	0%	13.16% and 19.32%	36.84% and 19.32%	66.67% and 31.58%	100%	20.34% and 15.2%	35.53% and 67.05%
COc1cc2nc(N3CCN(C(=O)COc4c(OC)cccc4C(C)C)CC3)nc(N)c2cc1OC.Cl.Cl	65% and 42%	31% and 45%	51% and 43%	4% and 10%	0% and 8%	11% and 10%	35% and 57%	96% and 89%	16% and 11%	30% and 57%

Same assay, conditions: 48 h, 1 µM, compound concentration 1 uM

Structure (SMILES)	Total Cell Count
CC(C)CNc1nc(N2CCN(CC3CCCOC3)CC2)ncc1C(=O)NCc1ccccc1 (stereo not drawn)	118 and 125
COc1cc2nc(N3CCN(C(=O)COc4c(OC)cccc4C(C)C)CC3)nc(N)c2cc1OC.Cl.Cl	125 and 193

Same assay, conditions: 48 h, 10 µM, compound concentration 10 uM

Structure (SMILES)	Population Apoptotic (%)	Population Fragmented Nuclei (%)	Population Healthy Nuclei (%)	Population Hoechst High Intensity Objects (%)	Population Mitochondria Different-Phenotype (%)	Population Mitotic Cells (%)	Population Normal (%)	Population Pyknosed Nuclei (%)	Population Tubulin-Different-Phenotype (%)	Total Cell Count
CC(C)CNc1nc(N2CCN(CC3CCCOC3)CC2)ncc1C(=O)NCc1ccccc1 (stereo not drawn)	52.78% and 75%	19.46% and 17.61%	56.38% and 72.33%	0%	60.71% and 47.83%	47.22% and 25%	100%	24.16% and 10.06%	70.24% and 84.35%	149 and 159
COc1cc2nc(N3CCN(C(=O)COc4c(OC)cccc4C(C)C)CC3)nc(N)c2cc1OC.Cl.Cl	45% and 30%	12% and 33%	45% and 33%	52% and 31%	10% and 0%	54% and 69%	47% and 68%	42% and 33%	42% and 43%	358 and 311

Same assay, conditions: 48 h, 10 µM, compound concentration 10 uM

Structure (SMILES)	Population Membrane Permeable-Phenotype (%)
COc1cc2nc(N3CCN(C(=O)COc4c(OC)cccc4C(C)C)CC3)nc(N)c2cc1OC.Cl.Cl	2% and 9%

— ChEMBL document CHEMBL5724801, “EUbOPEN Chemogenomics Library - Multiplex” (2024)
